Measured values: ChEMBL document CHEMBL1130035, “Aroyl(aminoacyl)pyrroles, a new class of anticonvulsant agents” (J Med Chem, 1997)
Calls of active or inactive are those of the source. The calls are words filed in the database; no cut-off is given here.

Experiments:
[1] = test system: Mus musculus; assay: Anticonvulsant activity in mouse maximal electroshock seizure test following i.p. administration.; format: functional; settings: ip
Outline: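 Test agent given ip as a suspension at 30, 100 and 300 mg/kg to one to four mice, observed at 30 min and, in a separate test, at 4 h. Quantified values are ED50 (mg/kg) with 95% confidence limits.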

[2] = test system: Rattus norvegicus; assay: Compound was tested for anticonvulsant activity by maximal electroshock seizure(MES) test in rat upon intraperitoneal administration; format: functional; settings: ip
[3] = (§1) Minimal motor impairment was measured in mouse by rotating rod test upon intraperitoneal administration; format: toxicity; settings: in vivo, ip
Outline: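 Mouse rotorod (rotating rod) test for minimal motor impairment after ip dosing, run alongside the MES and scMET screens. Reported as TD50 (mg/kg) ip with 95% confidence limits.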

[4] = (§2) Ratio of TD50/ED50; TI indicates Therapeutic index; settings: read-out: TI
Outline: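 Protective index calculated as TD50 (rotorod, ip) divided by MES ED50 (ip), both in mg/kg.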

[5] = Minimal motor impairment was measured in rat by overt evidence of ataxia upon intraperitoneal administration; settings: in vivo, ip
[6] = test system: Rattus norvegicus; assay: Minimal motor impairment was measured in rat by rotating rod test upon intraperitoneal administration; settings: ip
[7] = test system: Mus musculus; assay: Ability to block seizures induced by bicuculline after intraperitoneal administration.; format: functional; settings: ip
[8] = test system: Mus musculus; assay: as §1; settings: ip
[9] = as §2
[10] = test system: Mus musculus; assay: Ability to block seizures induced by bicuculline after intraperitoneal administration; NA indicates not active; format: functional, organism-based
[11] = test system: Mus musculus; assay: Effective dose was determined by Maximum Electroshock Seizure test after intraperitoneal dose in mouse; settings: ip
[12] = Toxic dose was measured in rat by rotating rod test.; settings: in vivo
[13] = Toxic dose was measured in mouse by rotating rod test; settings: in vivo
[14] = Ratio of TD50/ED50.; format: ADME; settings: read-out: TI
Outline: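 Maximal electroshock seizure ED50 was determined with ip dosing and reported in mg/kg with 95% confidence limits. TD50 was determined ip by the rotating rod test for minimal motor impairment, and in some cases by overt ataxia. Protective index = TD50/ED50.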

SMILES | ED50 [1] [mg/kg] | ED50 [2] [mg/kg] | TD50 [3] [mg/kg] | selectivity ratio [4] | TD50 [5] [mg/kg] | further results
Cn1cc(C(=O)CN2CCCC2)cc1C(=O)c1ccc(Cl)cc1 | 49.1 | 17.9 | 240 | 4.89 | > 500 | 
CCCC(CCC)C(=O)O [VALPROIC ACID] |  |  |  |  |  | TD50 [6]: 859 mg/kg
CCN(CC)CC(=O)c1cc(C(=O)c2ccc(OC)cc2)n(C)c1.Cl | 33 |  | 45.1 | 1.37 |  | 
Cc1c(C(=O)CN2CCCCC2)c(C)n(C)c1C(=O)c1ccc(Cl)cc1 | 23.9 | 28.1 | 113 | 4.73 | > 500 | ED50 [7]: 25.2 mg/kg
Cc1c(C(=O)CN2CCCC2)c(C)n(C)c1C(=O)c1ccc(Cl)cc1Cl.Cl | 10.3 | 19 | 23.8 | 2.3 | > 200 | 
CCN(CC)CC(=O)c1cc(C(=O)c2ccc(Cl)cc2)n(C)c1.Cl |  | 19.3 | 40.5 | 2.81 | > 500 | 
Cc1c(C(=O)CN2CCCC2)c(C)n(C)c1C(=O)c1ccc(Cl)cc1 | 15.2 | 16.2 | 54.8 | 3.6 | 203 | 
NC(=O)N1c2ccccc2C=Cc2ccccc21 [CARBAMAZEPINE] | 9.9 | 36 |  |  |  | TD50 [8]: 47.8 mg/kg; selectivity ratio [9]: 4.93; ED50 [10]: inactive
Cl.Cn1cc(C(=O)CN2CCCCCC2)cc1C(=O)c1ccc(Cl)cc1 | 27.5 | 22 | 46.1 | 1.67 | > 500 | 
Cl.Cn1cc(C(=O)CN2CCOCC2)cc1C(=O)c1cccc(Cl)c1 | 37.4 | 72 | 110 | 2.96 | > 500 | 
CCN(CC)CC(=O)c1c(C)c(C(=O)c2ccc(Cl)cc2Cl)n(C)c1C | 14.9 | 19.4 | 50.6 | 3.38 | > 500 | 
O=C(CN1CCOCC1)c1c[nH]c(C(=O)c2ccc(Cl)cc2)c1 | 86.2 | 41 | 84.1 | 0.98 | 88 | 
Cl.Cn1cc(C(=O)CNC23C[C@H]4C[C@@H](C2)C[C@@H](C3)C4)cc1C(=O)c1ccccc1Cl | 159 |  | > 250 | > 1.57 |  | 
Cn1cc(C(=O)c2ccc(Cl)cc2)cc1C(=O)CN1CCCCC1 | 59.7 |  | 141 | 2.36 |  | 
CCN(CC)CC(=O)c1c(C)c(C(=O)c2ccc(Cl)cc2)n(C)c1C | 10.3 | 15.5 | 37.7 | 3.65 | > 250 | 
Cn1cc(C(=O)CN2CCCC2)cc1C(=O)c1cccc(Cl)c1.[O-][Cl+3]([O-])([O-])O | 16.5 |  | 55.6 | 3.38 |  | 
Cc1c(C(=O)CN2CCOCC2)c(C)n(C)c1C(=O)c1ccc(Cl)cc1 | 87.6 |  | 233 | 2.66 |  | 
O=C1NC(=O)C(c2ccccc2)(c2ccccc2)N1 [PHENYTOIN] |  |  |  |  |  | ED50 [11]: 6.48 mg/kg; TD50 [12]: > 500 mg/kg; TD50 [13]: 42.8 mg/kg; selectivity ratio [14]: 6.6
Cn1cc(C(=O)CN2CCCCC2)cc1C(=O)c1ccc(Cl)cc1 | 24.4 | 8.4 | 74.2 | 3.05 | 342 | 
